Measurements gathered from unrelated publications.
Lines come from different studies, so protocols differ.
Method: competition with immobilised ligand
RPS6KA4 C-terminal kinase domain: Ribosomal protein S6 kinase alpha-4, C-terminal kinase domain (RPS6KA4, Homo sapiens, UniProt O75676)
RPS6KA4 N-terminal kinase domain: Ribosomal protein S6 kinase alpha-4, N-terminal kinase domain (RPS6KA4, Homo sapiens, UniProt O75676)

The remaining binding of `CN(c1nccc(-c2cnn3ncccc23)n1)C1CC1` is reported as 100% (RPS6KA4 C-terminal kinase domain; binding; 1 µM).
`O=C(NCCCN1CCOCC1)c1ccc(Nc2ncc(Cl)c(-c3ccc(Cl)s3)n2)cc1` has a remaining binding of 100% (RPS6KA4 N-terminal kinase domain; binding; 1 µM).
For `C=CC(=O)N1CCC(C(=O)NCC(=O)N2CCN(c3nc(-c4cnc(N)nc4C(F)F)nc(N4CCOCC4)n3)CC2)CC1`, the remaining binding was 82% (RPS6KA4 N-terminal kinase domain; binding; 1 µM).
For `CS(=O)(=O)NCC[C@H](NC(=O)c1cncc2c1cnn2-c1ccc(F)cc1)c1ccnc(S(C)(=O)=O)c1`, the remaining binding was 85% (RPS6KA4 N-terminal kinase domain; cell-free assay; 1 µM).
`O=C(NCC1CCOCC1)c1n[nH]cc1NC(=O)c1c(F)cccc1F` has a remaining binding of 29% (RPS6KA4 C-terminal kinase domain; binding; 1 µM).
`c1cncc(-c2cccc(Nc3nccc(NC4CCCCC4)n3)c2)c1` gave a remaining binding of 100% (RPS6KA4 C-terminal kinase domain; binding; 10 µM).
For `CN(C)c1nccc(-c2cnc3ncccn23)n1`, the remaining binding was 62% (RPS6KA4 C-terminal kinase domain; binding; 1 µM).
With `O=C(N1CCS(=O)(=O)CC1)N1C[C@H](c2ccc(OC(F)(F)F)cc2)C[C@H](c2nc(C3CC3)no2)C1` the remaining binding was 100% (RPS6KA4 N-terminal kinase domain; cell-free assay; 1 µM).
With `c1cnn2ncc(-c3ccnc(N4CCC45COC5)n3)c2c1` the remaining binding was 55% (RPS6KA4 C-terminal kinase domain; binding; 1 µM).
`O=C(NCCCC1CCCCC1)c1ccc(CNC(=O)c2cnn(-c3ccccc3)c2C(F)(F)F)cc1` gave a remaining binding of 90% (RPS6KA4 C-terminal kinase domain; cell-free assay; 0.1 µM).
With `O=C(c1ccc(Nc2nccc(-c3cc4ccccc4s3)n2)cc1)N1CCC(N2CCCC2)CC1` the remaining binding was 100% (RPS6KA4 N-terminal kinase domain; binding; 1 µM).
The remaining binding of `C[C@@H](c1ccc(-n2cnc3c(N)ncnc32)cc1)N1CCc2nn(C)c(Cc3ccccc3)c2C1=O` is reported as 84% (RPS6KA4 N-terminal kinase domain; binding; 0.1 µM).
The remaining binding of `O=C(c1ccc(Nc2ncc(Cl)c(-c3cc4ccccc4s3)n2)cc1)N1CCC(N2CCCC2)CC1` is reported as 100% (RPS6KA4 N-terminal kinase domain; binding; 1 µM).
For `N[C@@H]1CCN(c2nccc(-c3cnn4ncccc34)n2)C1`, the remaining binding was 100% (RPS6KA4 C-terminal kinase domain; binding; 1 µM).
`Cc1noc([C@H]2C[C@@H](c3ccc(C(F)(F)F)cc3)CN(C(=O)N3CCS(=O)(=O)C3)C2)n1` gave a remaining binding of 100% (RPS6KA4 N-terminal kinase domain; cell-free assay; 1 µM).
For `Nc1ncc2c(n1)-c1c([nH]c3ccc(C#CC4CC4)cc13)CCCC2`, the remaining binding was 93% (RPS6KA4 C-terminal kinase domain; binding; 1 µM).
`COc1cnc(Nc2cccc(S(N)(=O)=O)c2)nc1N1CCN(c2ccccc2)CC1` gave a remaining binding of 89% (RPS6KA4 C-terminal kinase domain; binding; 1 µM).
`O=C(NCCCN1CCOCC1)c1ccc(Nc2nccc(-c3cc4ccccc4s3)n2)cc1` gave a remaining binding of 19% (RPS6KA4 C-terminal kinase domain; binding; 1 µM).
`Cc1cnn2ncc(-c3ccnc(N(C)C)n3)c2c1` gave a remaining binding of 62% (RPS6KA4 C-terminal kinase domain; binding; 1 µM).
`CNC(=O)[C@@H]1CC[C@@H](n2c(-c3ccc4cnccc4c3)nc3ccc(C(=O)NCc4cccc(C(N)=O)c4)cc32)C1` gave a remaining binding of 100% (RPS6KA4 N-terminal kinase domain; binding; 1 µM).
With `COc1ncc2cc3ccccc3nc2c1C#N` the remaining binding was 58% (RPS6KA4 C-terminal kinase domain; cell-free assay; 5 µM).
The remaining binding of `FC(F)(F)Oc1cccc(-c2cnc3ccc(-c4ccncc4)nn23)c1` is reported as 87% (RPS6KA4 C-terminal kinase domain; binding; 5 µM).
`O=C(O)[C@H]1[C@H](Cn2nnc3ccccc3c2=O)CC[C@@H]1C(=O)c1ccc(OCCC2CCOCC2)cc1` gave a remaining binding of 100% (RPS6KA4 N-terminal kinase domain; cell-free assay; 1 µM).
`F[C@@H]1CCN(c2nccc(-c3cnn4ncccc34)n2)C1` has a remaining binding of 90% (RPS6KA4 N-terminal kinase domain; binding; 1 µM).
The remaining binding of `CO[C@@H](C)c1c(Nc2ccc([C@H](N(C)C(=O)C3CCS(=O)(=O)CC3)C(F)(F)F)cc2)cnc2cc(Cl)nn12` is reported as 86% (RPS6KA4 N-terminal kinase domain; cell-free assay; 1 µM).
`O=C(Nc1c[nH]nc1C(=O)NC1CCNCC1)c1cc(F)cc(F)c1` has a remaining binding of 34% (RPS6KA4 C-terminal kinase domain; binding; 1 µM).
`Cc1cnc(Nc2ccc(C(=O)N3CCC(N4CCCC4)CC3)cc2)nc1-c1cc2ccccc2s1` has a remaining binding of 100% (RPS6KA4 N-terminal kinase domain; binding; 1 µM).
`CN(CCCC(F)(F)F)c1nccc(-c2cnn3ncccc23)n1` gave a remaining binding of 100% (RPS6KA4 N-terminal kinase domain; binding; 1 µM).
For `O=S(=O)(NC1CCC(c2cc(F)ccc2F)(S(=O)(=O)c2ccc(Cl)cc2)CC1)C(F)(F)F` (stereo not shown), the remaining binding was 100% (RPS6KA4 N-terminal kinase domain; cell-free assay; 1 µM).
`COc1cnc(Nc2cccc(S(N)(=O)=O)c2)nc1N1CCN(c2ccccc2)C(=O)C1` gave a remaining binding of 100% (RPS6KA4 N-terminal kinase domain; binding; 1 µM).
The remaining binding of `O=C(NCc1ncc(C(F)(F)F)cc1Cl)c1ccc2c(c1)C1(CCS(=O)(=O)CC1)[C@@H](C1CC1)N2S(=O)(=O)c1ccc(F)cc1` is reported as 84% (RPS6KA4 C-terminal kinase domain; cell-free assay; 1 µM).
The remaining binding of `O=C(c1ccc(Nc2ncc(Cl)c(-c3ccc(Cl)s3)n2)cc1)N1CCC(N2CCCC2)CC1` is reported as 100% (RPS6KA4 N-terminal kinase domain; binding; 1 µM).
`C[C@H]1CCN(c2nccc(-c3cnn4ncccc34)n2)C1` gave a remaining binding of 56% (RPS6KA4 C-terminal kinase domain; binding; 1 µM).
The remaining binding of `CCN1CCN(Cc2ccc(C(=O)Nc3ccc(C)c(Oc4ccc5c(c4)CC(=O)N5)c3)cc2C(F)(F)F)CC1` is reported as 100% (RPS6KA4 C-terminal kinase domain; binding; 1 µM).
